In ChEMBL document CHEMBL1144522, “Novel C2-C3' N-peptide linked macrocyclic taxoids. Part 2: synthesis and biological activities of docetaxel analogues with a peptide side chain at C2 and their macrocyclic derivatives” (Bioorg Med Chem, 2007):
The source made the active and inactive calls. The calls are words filed in the database; no cut-off is given here. *1 amine or outer side, *2 acyl side, *3 side chain or, on linkers, in order; H or OH if unused. Where a SMILES comes first, the peptide text is derived from it. Bridges are numbered along the chain shown (N, C = ends). [ ]: non-standard residue; d: D form. The star is where a group is joined. ξ: configuration not given here. X1 = CC(=O)O[C@@]12COC1C[C@H](O)[C@@]1(C)C(=O)[C@H](O)C3=C(C)[C@@H](OC(=O)[C@H](O)[C@@H](NC(=O)[*:1])c4ccccc4)C[C@@](O)([C@@H](O[*:2])C21)C3(C)C; ξD = NC(CC(=O)O)C(=O)O; OtBu = CC(C)(C)O*

Tests used:
KB = test: Cytotoxicity against human KB cells after 72 hrs; type: cell-based; conditions: for Activity: human, kb; for IC50: Homo sapiens, KB
How it was run: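 Cell proliferation measured after 72 h incubation with compound. IC50 is the drug concentration that inhibits proliferation by 50%. Run by an established literature protocol.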

Tubulin = test: (§1) Tubulin interaction assessed as inhibition of cold-induced microtubule disassembly; type: protein-complex assay, Homo sapiens
How it was run: (§2)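 Microtubular protein was purified from mammalian brain. The assay followed the rate of microtubule disassembly. IC50 is the concentration that inhibits that rate by 50%. Run by an established literature protocol.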

Tubulin (Homo sapiens) = Tubulin (Homo sapiens) (UniProt P68371+Q9H4B7+P0DPH7+P68366+Q13509+Q71U36+P04350+Q3ZCM7+P07437+P68363+Q9BQE3+Q6PEY2+Q13885+Q9BVA1+Q9BUF5); test: as §1; type: protein-complex assay; how it was run: as §2

| IC50 (Tubulin) [nM] | Activity (Tubulin (Homo sapiens)) | SMILES | Activity (KB) | IC50 (KB) [nM] |
| --- | --- | --- | --- | --- |
| 600 | – | CC(=O)O[C@@]12COC1C[C@H](O)[C@@]1(C)C(=O)[C@H](O)C3=C(C)[C@@H](OC(=O)C(O)C(NC(=O)N[C@H](C(=O)N4CCC[C@H]4C(=O)NCC(=O)O)C(C)C)c4ccccc4)C[C@@](O)([C@@H](OCc4ccccc4)C21)C3(C)C (some centres undefined) | – | > 10000 |
| – | inactive | CC(=O)O[C@@]12COC1C[C@H](O)[C@@]1(C)C(=O)[C@H](O)C3=C(C)[C@@H](OC(=O)[C@H](O)[C@@H](NC(=O)OC(C)(C)C)c4ccccc4)C[C@@](O)([C@@H](OC(=O)CNC(=O)CN)C21)C3(C)C (some centres undefined) | Not Active | – |
| 51000 | – | CC(=O)O[C@@]12COC1C[C@H](O)[C@@]1(C)C(=O)[C@H](O)C3=C(C)[C@@H](OC(=O)[C@H](O)[C@@H](NC(=O)OC(C)(C)C)c4ccccc4)C[C@@](O)([C@@H](OC(=O)CN)C21)C3(C)C (some centres undefined) | – | > 10000 |
| 1000 | – | CC(=O)O[C@@]12COC1C[C@H](O)[C@@]1(C)C(=O)[C@H](O)C3=C(C)[C@@H](OC(=O)C(O)[C@@H](NC(=O)N[C@H](C(=O)N4CCC[C@H]4C(=O)NCC(=O)NCC(=O)O)C(C)C)c4ccccc4)C[C@@](O)([C@@H](OC(=O)c4cccc(N)c4)C21)C3(C)C (some centres undefined) | – | > 10000 |
| – | inactive | CC(=O)O[C@@]12COC1C[C@H](O)[C@@]1(C)C(=O)[C@H](O)C3=C(C)[C@@H](OC(=O)[C@H](O)[C@@H](NC(=O)OC(C)(C)C)c4ccccc4)C[C@@](O)([C@@H](OC(=O)[C@@H]4CCCN4C(=O)CNC(=O)CN)C21)C3(C)C (some centres undefined) | Not Active | – |
| – | inactive | CC(=O)O[C@@]12COC1C[C@H](O)[C@@]1(C)C(=O)[C@H](O)C3=C(C)[C@@H](OC(=O)[C@H](O)[C@@H](NC(=O)OC(C)(C)C)c4ccccc4)C[C@@](O)([C@@H](OC(=O)[C@@H](NC(=O)[C@@H]4CCCN4C(=O)CNC(=O)CN)C(C)C)C21)C3(C)C (some centres undefined) | Not Active | – |

The next lines start with the molecule.

| SMILES | IC50 (Tubulin) [nM] | Activity (Tubulin (Homo sapiens)) | Activity (KB) | IC50 (KB) [nM] |
| --- | --- | --- | --- | --- |
| CC(=O)O[C@@]12COC1C[C@H](O)[C@@]1(C)C(=O)[C@H](O)C3=C(C)[C@@H]4C[C@@](O)([C@@H](OC(=O)CNC(=O)C(CC(=O)OC(C)(C)C)NC(=O)CNC(=O)CNC(=O)[C@@H]5CCCN5C(=O)[C@H](C(C)C)NC(=O)N[C@@H](c5ccccc5)[C@@H](O)C(=O)O4)C21)C3(C)C (some centres undefined) (VPGG[ξD](OtBu)G; linker N-C via X1) | – | – | Non-toxic | – |
| CC(=O)O[C@@]12CO[C@@H]1C[C@H](O)[C@@]1(C)C(=O)[C@H](O)C3=C(C)[C@@H](OC(=O)[C@H](O)[C@@H](NC(=O)OC(C)(C)C)c4ccccc4)C[C@@](O)([C@@H](OC(=O)c4ccccc4)[C@H]21)C3(C)C [DOCETAXEL] | 500 | – | – | 0.1 |
| CC(=O)O[C@@]12COC1C[C@H](O)[C@@]1(C)C(=O)[C@H](O)C3=C(C)[C@@H](OC(=O)[C@H](O)[C@@H](NC(=O)N[C@H](C(=O)OCc4ccccc4)C(C)C)c4ccccc4)C[C@@](O)([C@@H](OCc4ccccc4)C21)C3(C)C (some centres undefined) | 800 | – | – | 4 |
| COC(=O)[C@@H](CCSC)NC(=O)[C@H](Cc1ccccc1)NC(=O)[C@@H](NC(=O)N[C@@H](c1ccccc1)[C@@H](O)C(=O)O[C@H]1C[C@@]2(O)[C@@H](OCc3ccccc3)C3[C@]4(OC(C)=O)COC4C[C@H](O)[C@@]3(C)C(=O)[C@H](O)C(=C1C)C2(C)C)C(C)C (some centres undefined) | 2600 | – | – | – |
| COC(=O)[C@H](CCSC)NC(=O)[C@H](Cc1ccccc1)NC(=O)[C@@H](NC(=O)N[C@@H](c1ccccc1)[C@@H](O)C(=O)O[C@H]1C[C@@]2(O)[C@@H](OCc3ccccc3)C3[C@]4(OC(C)=O)COC4C[C@H](O)[C@@]3(C)C(=O)[C@H](O)C(=C1C)C2(C)C)C(C)C (some centres undefined) | – | – | – | 1100 |
| CC(=O)O[C@@]12COC1C[C@H](O)[C@@]1(C)C(=O)[C@H](O)C3=C(C)[C@@H]4C[C@@](O)([C@@H](OC(=O)CNC(=O)CNC(=O)[C@@H]5CCCN5C(=O)[C@H](C(C)C)NC(=O)N[C@@H](c5ccccc5)[C@@H](O)C(=O)O4)C21)C3(C)C (some centres undefined) | – | – | Non-toxic | – |
| CC(=O)O[C@@]12COC1C[C@H](O)[C@@]1(C)C(=O)[C@H](O)C3=C(C)[C@@H](OC(=O)[C@H](O)[C@@H](NC(=O)NCC(=O)N[C@@H](CO)C(=O)N[C@@H](Cc4ccc(O)cc4)C(=O)O)c4ccccc4)C[C@@](O)([C@@H](OCc4ccccc4)C21)C3(C)C (some centres undefined) | 1000 | – | – | 1050 |
| CC(=O)O[C@@]12COC1C[C@H](O)[C@@]1(C)C(=O)[C@H](O)C3=C(C)[C@@H](OC(=O)[C@H](O)[C@@H](NC(=O)NCC(=O)N[C@@H](COCc4ccccc4)C(=O)N[C@@H](Cc4ccc(OCc5ccccc5)cc4)C(=O)OCc4ccccc4)c4ccccc4)C[C@@](O)([C@@H](OCc4ccccc4)C21)C3(C)C (some centres undefined) | – | inactive | – | 90 |
| CC(=O)O[C@@]12COC1C[C@H](O)[C@@]1(C)C(=O)[C@H](O)C3=C(C)[C@@H]4C[C@@](O)([C@@H](OC(=O)c5cccc(c5)NC(=O)CNC(=O)CNC(=O)[C@@H]5CCCN5C(=O)[C@H](C(C)C)NC(=O)N[C@@H](c5ccccc5)[C@@H](O)C(=O)O4)C21)C3(C)C (some centres undefined) | – | – | Non-toxic | – |
| CC(=O)O[C@@]12COC1C[C@H](O)[C@@]1(C)C(=O)[C@H](O)C3=C(C)[C@@H](OC(=O)C(O)[C@@H](NC(=O)N[C@H](C(=O)N4CCC[C@H]4C(=O)NCC(=O)NCC(=O)OCc4ccccc4)C(C)C)c4ccccc4)C[C@@](O)([C@@H](OC(=O)c4cccc([N+](=O)[O-])c4)C21)C3(C)C (some centres undefined) | 500 | – | – | > 10000 |
| CC(=O)O[C@@]12COC1C[C@H](O)[C@@]1(C)C(=O)[C@H](O)C3=C(C)[C@@H](OC(=O)[C@H](O)[C@@H](NC(=O)OC(C)(C)C)c4ccccc4)C[C@@](O)([C@@H](OC(=O)CNC(=O)Oc4ccccc4)C21)C3(C)C (some centres undefined) | – | inactive | – | 90 |
